Only some compounds are listed: those with a hit (about 0.48% of all), similar ones and a draw of the others.
Bfl-1 A1 inh – caspase 3/7 activation in MEF A1-2A-BIM cells, primary screen, A1 inhibitor project, cell-based, luminescence, HTS. caspase activation, % (test concentration not listed). Caspase-Glo 3/7 luminescence, 3 h; percent of clofoctol response, vehicle zero. 330,000 compounds, 0.066% hits;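 active = over half of replicate activation scores above 10%, or exactly half above 10 with the replicate mean above 10; inconclusive = replicate mean below 10 yet half the replicates above 10; inactive = over half of replicates below 10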
Rce1 inh – yeast Rce1p protease inhibitors, primary screen, biochemical, fluorescence, cell-free homogeneous; AID 2563, 2010; 290,000 compounds, 0.27% hits; CAAX prenyl protease 2 (Saccharomyces cerevisiae (strain ATCC 204508 / S288c)), Q03530; yeast membranes, quenched prenylated peptide cleavage fluorescence; calls only;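 active = fall in fluorescence gain of 50% or more versus controls, with final raw signal at or below 3038400; inconclusive = same 50% fall but final raw signal above 3038400; inactive = fall in fluorescence gain under 50%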
Target sequence (Q03530 whole entry, looked up): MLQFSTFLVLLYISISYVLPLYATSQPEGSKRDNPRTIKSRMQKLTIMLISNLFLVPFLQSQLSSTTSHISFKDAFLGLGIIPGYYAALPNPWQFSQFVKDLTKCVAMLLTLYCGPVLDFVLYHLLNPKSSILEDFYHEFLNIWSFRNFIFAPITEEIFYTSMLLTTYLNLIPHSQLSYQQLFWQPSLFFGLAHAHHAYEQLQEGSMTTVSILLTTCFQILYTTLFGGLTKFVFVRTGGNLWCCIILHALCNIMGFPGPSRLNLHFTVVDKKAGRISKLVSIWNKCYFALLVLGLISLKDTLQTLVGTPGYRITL
PolyA inh – polyadenylation inhibitors in yeast reporter cells, primary screen, luminescence, S. cerevisiae | S. cerevisiae SKY197-pL101 polyadenylation reporter, beta-gal luminescence; efflux-impaired pdr1/pdr3 knockout yeast; score 100 = 6 SD above DMSO | activity score, % at 12 µM | 300,000 compounds, 0.02% hits;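 active = lowest replicate activity score at least 50, where 100 means six control SD above control mean; inconclusive = lowest score under 50 but half or more replicates reach 50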;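 note: yeast exposed to compound for 9 h at 30 °C; higher score means more reporter readthrough which indicates perturbed polyadenylation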
proCasp7 act – procaspase-7 activators, primary screen, counter-screen for procaspase-3 activator project, biochemical, absorbance, HTS, human. AID 463210, 2010. 330,000 compounds, 0.093% hits. recombinant procaspase-7, Ac-DEVD-pNA absorbance 405 nm; D23A/D198A/D206A triple mutant, cannot self-cleave; scale: DMSO 0, 5 µM enzyme 100. activation, % at 8.5 µM;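 active = percent activation above the screen-wide mean plus 3 SD, cut at about 25% in these data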
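buffer or medium = Zinc-free HEPES/NaCl buffer, pH 7.4 | material = Procaspase-7 triple mutant (PC-7 D3A) | input = 2 µM procaspase-7 mutant as dispensed | signal = Epi-absorbance of released pNA at 405 nm, two timepoints | timing = 1 h preincubation, 2 h reaction | replicates = singlicate compound testing | evaluation = % activation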
proCasp3 act – activators of human procaspase-3 D3A mutant, primary screen, biochemical, absorbance, PC-3 D3A mutant, single concentration; Caspase-3 (Homo sapiens), P42574; recombinant procaspase-3 D3A, Ac-DEVD-pNA absorbance 405 nm; activation, % at 8.5 µM; 330,000 compounds, 0.11% hits;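 active = activation above the mean of all tested compounds plus 3 SD, cut at about 21% in these data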
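Compound: 8.5 µM single point, 0.8% DMSO / Material: Autoprocessing-dead procaspase-3 D3A mutant enzyme / Timing: 1 h preincubation plus 2 h reaction at 25 °C / Medium: Zinc-free HEPES/NaCl buffer with 0.01% Triton X-100 at pH 7.4 / Technique: 405 nm absorbance of p-nitroaniline, reads at 0 and 120 min / Repeats: one well per compound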
PC3 D3A act – procaspase-3 activators, counter-screen for dual procaspase-3/7 activator project, biochemical, absorbance, PC-3 D3A mutant, human; shares compounds with proCasp7 act; recombinant PC-3 D3A, Ac-DEVD-pNA absorbance 405 nm; aspartates 9, 28, 175 changed to alanine; 100% = enzyme control; 290 tested, under 10 active; activation, % at 8.5 µM;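 active = mean percent activation across triplicates above a set limit taken from the earlier primary procaspase-3 screen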
Procasp7 act – activation of procaspase-7 enzyme – biochemical, absorbance, human, dual procaspase-3/-7 activator project, confirmation. AID 493115, 2011. recombinant procaspase-7, Ac-DEVD-pNA absorbance 405 nm; D23A/D198A/D206A mutant that cannot self-cleave. shares compounds with proCasp7 act. activation, % at 8.5 µM. 290 tested, under 10 active;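 active = mean activation above a set limit carried over from the earlier primary screen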
Of the large screens only hits and unclear results are named; the others gave an inactive call (follow-up assays come after a bar, where shown).

O=c1oc2cc(O)ccc2c2ccccc12	none
CCCNC(=O)c1c(N)n(-c2cc(OC)cc(OC)c2)c2nc3ccccc3nc12	proCasp7 act 28.9, proCasp3 act 114.8 | PC3 D3A act inactive | Procasp7 act inactive
CCCN(CC(=O)Nc1ccc(Cl)cc1Cl)C(=O)/C=C/c1cc(OC)ccc1OC	proCasp7 act 36.5 | PC3 D3A act inactive | Procasp7 act inactive
CCOC(=O)c1sc2c(c1C)C(c1cccs1)C1=C(CCCC1=O)N2 (centres undefined)	proCasp7 act 40, proCasp3 act 23 | PC3 D3A act inactive | Procasp7 act inactive
CCOC(=O)c1cn2ccc(C)cc2n1	none
Cc1c(N2C(=O)CSC2c2ccccc2)c(=O)n(-c2ccccc2)n1C (centres undefined)	none
CC(=O)C[C@H]1c2cc(F)ccc2S(=O)(=O)N1c1ccc(N(C)C)cc1	none
O=C(c1cc2c(s1)-c1ccccc1OC2)N1CCc2ccccc2C1	proCasp7 act 27 | PC3 D3A act inactive | Procasp7 act inactive
Cc1cccc(C2=NN(c3ccc(Br)cc3)[C@@H](C(=O)N3CCOC3=O)[C@@H]2c2ccc(F)cc2)c1	proCasp7 act 25.9, proCasp3 act 35.4 | PC3 D3A act inactive | Procasp7 act inactive
COc1ccc(NC(=O)Nc2ccc3c(c2)C(=O)N([C@H](C)CO)C[C@H](C)[C@@H](CN(C)C(=O)Nc2ccc(C(F)(F)F)cc2)O3)cc1	none (no result: Rce1 inh, PolyA inh)
CC[C@]12c3[nH]c4ccc(Cl)cc4c3CCN1C(=O)[C@@H](CC(=O)NCCC1=CCCCC1)C[C@@H]2C(=O)N1CCN(C(=O)c2ccco2)CC1	none (no result: Bfl-1 A1 inh, Rce1 inh, PolyA inh)
CS/C(=N\S(=O)(=O)c1cccs1)Nc1ccc(F)c(Cl)c1	none
O=C(c1cc2ccccc2oc1=O)N1CCN(S(=O)(=O)c2ccccc2)CC1	none
COc1ccc(-c2cc(C(=O)OCC(=O)NC(C)C)c3ccccc3n2)cc1	proCasp7 act 27, proCasp3 act 38 | PC3 D3A act inactive | Procasp7 act inactive
CCOC(=O)C1=C(C)NC(C)=C(C(=O)OCC)C1/C=C/c1ccccc1OC	proCasp7 act 28.6 | PC3 D3A act inactive | Procasp7 act inactive
Cc1ccc2nc(NCc3ccccc3)c(C#N)cc2c1	proCasp7 act 52 | PC3 D3A act inactive | Procasp7 act inactive
Cc1ccc2nc(NCCNC(=O)c3ccccc3)c(C#N)cc2c1	none
COc1ccc(NC2=CC(=O)CC(c3ccccc3)C2)cc1 (centres undefined)	proCasp7 act 26 | PC3 D3A act inactive | Procasp7 act inactive
COc1ccc2c(-c3ccc(SC)cc3)c(-c3ccc(S(C)(=O)=O)cc3)sc2c1	proCasp7 act 54.6, proCasp3 act 42.5 (no result: Rce1 inh, PolyA inh) | PC3 D3A act inactive | Procasp7 act inactive
COc1cc(S(=O)(=O)Nc2ccc(Br)cc2)ccc1N	none
O=C1OCCN1C(=O)[C@H]1[C@H](c2ccc(F)cc2)C(c2cccc(Cl)c2)=NN1c1ccc(Br)cc1	none (no result: Bfl-1 A1 inh, Rce1 inh, PolyA inh)
O=c1oc2cc(O)ccc2c2oc3cc(O)ccc3c12	Rce1 inh inconclusive, proCasp7 act 26 | PC3 D3A act inactive | Procasp7 act inactive
Cn1c(CC(=O)Nc2ccccc2F)nnc1SCC(=O)Nc1nncs1	proCasp7 act 37.7 | PC3 D3A act inactive | Procasp7 act inactive
CC(=O)Oc1ccccc1-n1c(C)nc(=O)c(-c2ccccc2)c1C	none
NC(=O)c1c(NC(=O)c2ccccc2C(=O)O)sc2c1CCCC2	none
